Experiments:
[1] = melting temperature; fluorescence melt of hairpins on a sequencing array, two-state fit, raised by 9.35 °C to match UV melts; details: sodium 0.088 M
How it was run: (§1)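 Two-state fits, bootstrapped, provided melting temperature and folding enthalpy from Cy3 fluorescence normalised to pre-quench Cy3 and to control constructs. Library hairpins with annealed Cy3 and quencher oligos were imaged on a sequenced MiSeq flow cell in 50 mM Na-HEPES pH 8.0, 25 mM NaCl, at 2.5 °C intervals up to 60 °C. Four replicates were combined with inverse-variance weighting. A 9.35 °C upward shift was applied to fitted temperatures to match UV melts.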

[2] = folding enthalpy; higher = less favourable; fluorescence melt of hairpins on a sequencing array, two-state fit; details: sodium 0.088 M
How it was run: as §1

| Sequence | Tm [1] [°C] | folding enthalpy [2] [kcal/mol] |
| --- | --- | --- |
| GATAGAGGAAACTCTATC (((((((....))))))) | 50.2 | -42 |
| GATAGCACGAAAGTGATC (((..(((....)))))) | 28.4 | -9.8 |
| GATAGCCGAAAGGCGATC (((.(((....))).))) | 58.8 | -17.9 |
| GATAGCGAAAGCTAGATC ((((((....)))..))) | 45.2 | -15.4 |
| GATAGCGAAAGCTCATC ((((((....))).))) | 36.5 | -13.3 |
| GATAGCGAAAGCTGAATC ((((((....)))..))) | 27 | -10.9 |
| GATAGCGAAAGCTGTATC ((((((....)))..))) | 31.9 | -12.8 |
| GATAGCGAAAGCTTAATC ((((((....)))..))) | 25.3 | -10.8 |
| GATAGGCCGAAAGGCATC (((..(((....)))))) | 30.3 | -9.82 |
| GATAGTGGAAACACTATC (((((((....))))))) | 54.5 | -47.2 |
| GATAGTGGAAACATTATC ((((.((....)).)))) | 31 | -18.4 |
| GATATAGGAAACTATATC (((((((....))))))) | 45.5 | -33.4 |
| GATATAGGAAACTATGTC ((.((((....)))).)) | 33.5 | -21.8 |
| GATATCACGAAAGTGATC (((..(((....)))))) | 39.4 | -9.68 |
| GATATCCGAAAGGAAATC (((.(((....))).))) | 37.1 | -27.2 |
| GATATCCGAAAGGACATC (((.(((....))).))) | 38.9 | -22 |
| GATATCGAAAGATATC ((((((....)))))) | 53.6 | -41 |
| GATATCGGAAACGGTATC ((((.((....)).)))) | 44 | -29.8 |
| GATATGAAAATATC (((((....))))) | 35.7 | -15.7 |
| GATATTGGAAACAGTATC ((((.((....)).)))) | 34.3 | -12.2 |
| GATCAAAAAGTTGATC ((((((....)))))) | 33 | -14.1 |
| GATCAAAAATTGATC ((((((...)))))) | 37 | -29.7 |
| GATCAAAACATTGATC ((((((....)))))) | 42.3 | -31.7 |
| GATCAAAAGTTGATC ((((((...)))))) | 39.5 | -26.1 |

| Sequence | Tm [1] [°C] | folding enthalpy [2] [kcal/mol] |
| --- | --- | --- |
| GATCAAAAGTTTGATC ((((((....)))))) | 42.4 | -27.7 |
| GATCAAACATTGATC ((((((...)))))) | 41.2 | -31.4 |
| GATCAAAGATTGATC ((((((...)))))) | 36.1 | -27.5 |
| GATCAAAGATTTGATC ((((((....)))))) | 43.6 | -31.8 |
| GATCAAAGCGTTGATC ((((((....)))))) | 43.7 | -31.6 |
| GATCAAAGTATTGATC ((((((....)))))) | 42.6 | -29.8 |
| GATCAAAGTGTTGATC ((((((....)))))) | 42.4 | -29.6 |
| GATCAACAGATTGATC ((((((....)))))) | 40.4 | -30.1 |
| GATCAACATTTGATC ((((((...)))))) | 38.2 | -31.1 |
| GATCAACCACTTGATC ((((((....)))))) | 42.3 | -32.6 |
| GATCAACCCATTGATC ((((((....)))))) | 44.8 | -31.8 |
| GATCAACCCTTGATC ((((((...)))))) | 43.6 | -30.4 |
| GATCAACCGGTTGATC ((((((....)))))) | 55.9 | -53.5 |
| GATCAACCTGTTGATC ((((((....)))))) | 55.2 | -41 |
| GATCAACGATTGATC ((((((...)))))) | 36.3 | -19.8 |
| GATCAACGATTTGATC ((((((....)))))) | 39.3 | -24.9 |
| GATCAACGGGTTGATC ((((((....)))))) | 56.8 | -36.7 |
| GATCAACGGTTGATC ((((((...)))))) | 44.7 | -40.3 |
| GATCAACGTATTGATC ((((((....)))))) | 44.1 | -26.9 |
| GATCAACGTGTTGATC ((((((....)))))) | 57.4 | -60.2 |
| GATCAACTGATTGATC ((((((....)))))) | 42.7 | -32.3 |
| GATCAACTGGTTGATC ((((((....)))))) | 55.2 | -39.8 |
| GATCAACTTATTGATC ((((((....)))))) | 43 | -35.4 |
| GATCAAGACGTTGATC ((((((....)))))) | 48.2 | -34 |

| Sequence | Tm [1] [°C] | folding enthalpy [2] [kcal/mol] |
| --- | --- | --- |
| GATCAAGACTTGATC ((((((...)))))) | 43.4 | -32.4 |
| GATCAAGACTTTGATC ((((((....)))))) | 51.7 | -35 |
| GATCAAGAGATTGATC ((((((....)))))) | 41.8 | -29.5 |
| GATCAAGATATTGATC ((((((....)))))) | 48.5 | -34.7 |
| GATCAAGCAATTGATC ((((((....)))))) | 48.8 | -34.1 |
| GATCAAGCATTTGATC ((((((....)))))) | 51 | -32.7 |
| GATCAAGCCATTGATC ((((((....)))))) | 50.5 | -48.9 |
| GATCAAGCGTTTGATC ((((((....)))))) | 43.9 | -30.8 |
| GATCAAGCTTTGATC ((((((...)))))) | 43.4 | -29.5 |
| GATCAAGGAAACTCGATC ((((.((....)).)))) | 28.4 | -17.2 |
| GATCAAGGAAACTTGATC (((((((....))))))) | 54 | -46.6 |
| GATCAAGGAATTGATC ((((((....)))))) | 47.6 | -31.8 |
| GATCAAGGCTTTGATC ((((((....)))))) | 50.1 | -42 |
| GATCAAGGTGTTGATC ((((((....)))))) | 46.1 | -31.7 |
| GATCAAGTCATTGATC ((((((....)))))) | 52.3 | -41.8 |
| GATCAATAAATTGATC ((((((....)))))) | 42.8 | -30.7 |
| GATCAATACATTGATC ((((((....)))))) | 49.2 | -37.3 |
| GATCAATACGTTGATC ((((((....)))))) | 48 | -37.9 |
| GATCAATACTTTGATC ((((((....)))))) | 48.1 | -39.6 |
| GATCAATAGTTGATC ((((((...)))))) | 40.5 | -26.2 |
| GATCAATATGTTGATC ((((((....)))))) | 49 | -38.9 |
| GATCAATATTTGATC ((((((...)))))) | 41.9 | -27.9 |
| GATCAATATTTTGATC ((((((....)))))) | 45.6 | -35.6 |
| GATCAATCCCTTGATC ((((((....)))))) | 46.7 | -41.6 |

| Sequence | Tm [1] [°C] | folding enthalpy [2] [kcal/mol] |
| --- | --- | --- |
| GATCAATCGTTGATC ((((((...)))))) | 40.4 | -26.8 |
| GATCAATGGCTTGATC ((((((....)))))) | 42.2 | -29 |
| GATCAATGGTTGATC ((((((...)))))) | 41 | -26.7 |
| GATCAATGGTTTGATC ((((((....)))))) | 44.7 | -31.9 |
| GATCAATGTGTTGATC ((((((....)))))) | 50.4 | -35 |
| GATCAATGTTTTGATC ((((((....)))))) | 47 | -29.4 |
| GATCAATTATTTGATC ((((((....)))))) | 45.8 | -38.9 |
| GATCAATTCATTGATC ((((((....)))))) | 53.1 | -50.7 |
| GATCAATTCGTTGATC ((((((....)))))) | 48.6 | -37.8 |
| GATCAATTCTTGATC ((((((...)))))) | 44.8 | -29.1 |
| GATCAATTTATTGATC ((((((....)))))) | 54.2 | -52.4 |
| GATCAATTTCTTGATC ((((((....)))))) | 43.3 | -39.3 |
| GATCACAAGGGTGATC ((((((....)))))) | 55.9 | -36.4 |
| GATCACAATCGTGATC ((((((....)))))) | 56.4 | -38.5 |
| GATCACACGGTGATC ((((((...)))))) | 60.5 | -37.5 |
| GATCACACGTGTGATC ((((((....)))))) | 57.7 | -43.5 |
| GATCACACTTGTGATC ((((((....)))))) | 56.4 | -39.4 |
| GATCACAGAAGTGATC ((((((....)))))) | 54.4 | -37.4 |
| GATCACAGTAGTGATC ((((((....)))))) | 59 | -40.1 |
| GATCACAGTGTGATC ((((((...)))))) | 56.6 | -39.9 |
| GATCACATCTGTGATC ((((((....)))))) | 57.9 | -38.7 |
| GATCACATTTGTGATC ((((((....)))))) | 59.3 | -40.8 |
| GATCACCACCGTGATC ((((((....)))))) | 55.5 | -37.3 |
